Reference: ChEMBL document CHEMBL1148398, “Design, synthesis, and biological evaluation of thio-containing compounds with serum HDL-cholesterol-elevating properties” (2004)

How the values were obtained:
Rattus norvegicus [1] = test: Effect of compound on thyroxine levels in 1st group of normal chow-fed male rats after a dose of 1 mg/kg/day; assay type: functional, organism-based
How it was run: (§1)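 Male Sprague–Dawley CD rats, 60–80 g, on standard chow with reverse 12 h light/dark cycle. One oral gavage dose daily for 4 days, suspended in 1.3% Tween 80 and 0.25% CMC. Fasted overnight; sacrificed 24 h after the last dose. Serum TC on clinical analyzer, lipoproteins by FPLC with cholesterol per fraction, T4 on analyzer. Mean ± SEM, six rats per group.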

Cricetinae gen. sp. [2] = test: Effect of compound on triglycerides level in 1st group of cholesterol-fed male hamsters at 3 mg/kg/day after 14 days of treatment; conditions: Mesocricetus auratus
Rattus norvegicus [3] = test: Effect of compound on serum apolipoprotein A1 concentration in chow-fed male rats at a dose of 0 mg/kg/day; assay type: functional, organism-based
How it was run: (§2)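 Separate dose-response study in male Sprague–Dawley CD rats, 60–80 g, on chow. Oral gavage once daily for 4 days in 1.3% Tween 80 / 0.25% CMC; fasted overnight, bled 24 h after last dose. Apo-A1 by ELISA with rabbit anti-rat primary, alkaline phosphatase-conjugated anti-rabbit IgG and p-nitrophenyl phosphate substrate. HDL-C by FPLC fractionation. Mean ± SEM, six per group.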

Rattus norvegicus [4] = test: Effect of compound on gain in body weight in 3rd group of normal chow-fed male rats after a dose of 5 mg/kg/day; assay type: functional
How it was run: (§3)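 Male Sprague–Dawley CD rats (60–80 g) on standard chow under a reversed 12 h light/dark cycle. Compound was suspended in 1.3% Tween 80/0.25% CMC and given as a single daily oral gavage dose for 4 days. Rats were fasted overnight and killed 24 h after the last dose. Serum ALT, AST, ALKP and LDH were read on a clinical analyzer. Weight gain was start versus end weight. Mean ± SEM, n = 6.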

Rattus norvegicus [5] = test: Effect of compound on high-density lipoprotein cholesterol levels in 7th group of normal chow-fed male rats after a dose of 100 mg/kg/day; assay type: functional, organism-based
Rattus norvegicus [6] = test: Effect of compound on triglycerides level in 2nd group of normal chow-fed male rats after a dose of 2 mg/kg/day; assay type: functional, organism-based
How it was run: (§4)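 Male Sprague–Dawley CD rats (60–80 g) on Purina 5001 chow with a reverse 12 h light/dark cycle. Dosed once daily by oral gavage for 4 days, suspended in 1.3% Tween 80 / 0.25% CMC. Fasted overnight and bled 24 h after the last dose. Serum TC and glycerol-blanked TG measured enzymatically; VLDL-C by FPLC fractionation with cholesterol assay. n=6, mean ± SEM.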

Rattus norvegicus [7] = test: Percent change in triglycerides following oral administration of compound in normal chow-fed rats at 100 mg/kg/day for 4 days; assay type: functional
How it was run: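 Chow-fed male Sprague–Dawley CD rats, 60–80 g, gavaged 100 mg/kg/day for 4 days in 1.3% Tween 80/0.25% CMC. Fasted overnight, bled 24 h after the last dose. Total cholesterol and glycerol-blanked triglycerides read enzymatically; lipoproteins by FPLC with cholesterol per fraction. % change versus control; six per group, p < 0.05.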

Rattus norvegicus [8] = test: Effect of compound on very low-density lipoprotein cholesterol levels in 6th group of normal chow-fed male rats after a dose of 50 mg/kg/day; assay type: functional, organism-based; how it was run: as §4
Rattus norvegicus [9] = test: Effect of compound on alkaline phosphatase (ALKP) levels in 2nd group of normal chow-fed male rats after a dose of 2 mg/kg/day; assay type: functional, organism-based; how it was run: as §3
Rattus norvegicus [10] = test: Effect of compound on low-density lipoprotein cholesterol levels in 1st group of normal chow-fed male rats after a dose of 1 mg/kg/day; assay type: functional, organism-based; how it was run: as §1
Rattus norvegicus [11] = test: Effect of compound on serum high-density lipoprotein cholesterol concentration in chow-fed male rats at a dose of 50 mg/kg/day; assay type: functional, organism-based; how it was run: as §2
Cricetinae gen. sp. [12] = test: Effect of compound on thyroxine levels in 2nd group of cholesterol-fed male hamsters at 10 mg/kg/day after 14 days of treatment; conditions: Mesocricetus auratus
Cricetinae gen. sp. [13] = test: Effect of compound on low-density lipoprotein cholesterol levels in 1st group of cholesterol-fed male hamsters at 3 mg/kg/day after 14 days of treatment; conditions: Mesocricetus auratus
Cricetinae gen. sp. [14] = test: Effect of compound on liver weight in 2nd group of cholesterol-fed male hamsters at 10 mg/kg/day after 14 days of treatment; assay type: functional
How it was run: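 Male Syrian Golden hamsters, 90–100 g, fed chow plus 0.25% cholesterol for 2 weeks before and throughout dosing. Compound suspended in 2% Tween 80 in saline, given by oral gavage for 14 days; vehicle controls. Fasted 4 h, last dose 2 h before sacrifice, then weighed and blood and liver collected. Liver enzymes read on a clinical analyzer. Six per group, mean ± SEM.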

Rattus norvegicus [15] = test: Effect of compound on triglyceride levels in 4th group of normal chow-fed male rats after a dose of 10 mg/kg/day; assay type: functional, organism-based; how it was run: as §4
Rattus norvegicus [16] = test: Effect of compound on triglycerides level in 1st group of normal chow-fed male rats after a dose of 1 mg/kg/day; assay type: functional, organism-based; how it was run: as §4
[17] = Effect on serum lipids in 4th group of cholesterol-fed male hamsters at 100 mg/kg/day after 14 days of treatment was evaluated as ratio of total cholesterol levels to high-density lipoprotein cholesterol levels; assay type: functional
How it was run: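 Male Syrian Golden hamsters on chow plus 0.25% cholesterol, 2 weeks before and during dosing. Oral gavage for 14 days in 2% Tween 80/saline. Fasted 4 h before sacrifice. Serum total cholesterol measured enzymatically; HDL-C from cholesterol in FPLC lipoprotein fractions; TC/HDL-C ratio calculated. Six per group, mean ± SEM.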

Cricetinae gen. sp. [18] = test: Effect of compound on alanine aminotransferase (ALT) levels in 4th group of cholesterol-fed male hamsters at 100 mg/kg/day after 14 days of treatment; conditions: Mesocricetus auratus
Rattus norvegicus [19] = test: Effect of compound on gain in body weight in 1st group of normal chow-fed male rats after a dose of 1 mg/kg/day; assay type: functional; how it was run: as §3
Rattus norvegicus [20] = test: Effect of compound on total plasma cholesterol levels in 2nd group of normal chow-fed male rats after a dose of 2 mg/kg/day; assay type: functional, organism-based; how it was run: as §1
Rattus norvegicus [21] = test: Effect of compound on triglyceride levels in 6th group of normal chow-fed male rats after a dose of 50 mg/kg/day; assay type: functional, organism-based; how it was run: as §4
Rattus norvegicus [22] = test: Effect of compound on very low-density lipoprotein cholesterol levels in 5th group of normal chow-fed male rats after a dose of 20 mg/kg/day; assay type: functional, organism-based; how it was run: as §4

SMILES: CCN1CC(=O)N(c2cc(Cl)ccc2C)C1=S
- Serum level (Rattus norvegicus [1]): 3.65 µg/dL
- Serum level (Cricetinae gen. sp. [2]): 431 mg/dL
- Serum level (Rattus norvegicus [3]): 63.2 mg/dL
- Body weight (Rattus norvegicus [4]): 30.7 g
- Serum level (Rattus norvegicus [5]): 76 mg/dL
- Serum level (Rattus norvegicus [6]): 15 mg/dL
- Change (Rattus norvegicus [7]): -23.1%
- Serum level (Rattus norvegicus [8]): 6.5 mg/dL
- Level (Rattus norvegicus [9]): 373 U l-1
- Serum level (Rattus norvegicus [10]): 5.7 mg/dL
- Serum level (Rattus norvegicus [11]): 87.3 mg/dL
- Serum level (Cricetinae gen. sp. [12]): 5.73 µg/dL
- Serum level (Cricetinae gen. sp. [13]): 178 mg/dL
- Liver weight (Cricetinae gen. sp. [14]): 9.08 g
- Serum level (Rattus norvegicus [15]): 21 mg/dL
- Serum level (Rattus norvegicus [16]): 18 mg/dL
- Ratio [17]: 1.95
- Level (Cricetinae gen. sp. [18]): 639 U l-1
- Body weight (Rattus norvegicus [19]): 26.3 g
- Serum level (Rattus norvegicus [20]): 56 mg/dL
- Serum level (Rattus norvegicus [21]): 14 mg/dL
- Serum level (Rattus norvegicus [22]): 5.3 mg/dL
